Bioassay records deposited in PubChem by several laboratories.
Shown is part of a subset that was picked to be rich in hits.
CHOP inh: blocks CHOP induction under ER stress. inhibition, % at 10 µM. 220,000 tested, 3.8% active. CHO-K1 CHOP-promoter luciferase, tunicamycin-induced, 15-18 h. AID 2732;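 active = compounds that reduced the stress-induced luciferase reporter signal by more than about 70% of percent inhibition, limit read from the data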
XBP1 UPR activ: adaptive UPR (XBP1) activation. CHO-XBP1 luciferase reporter, IRE1-XBP1 UPR activation, luminescence; percent of tunicamycin response, DMSO as zero. activation, % at 20 µM. 330,000 tested, 0.33% active;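 active = versus positive control, 20 µM dose yields 30% or more activation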
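Assay system: IRE1-XBP1 luciferase reporter CHO line. Input: 1000 cells/well. Buffer or medium: F12 with 10% serum. Doses: 20 µM, 1% DMSO. Times: overnight seeding at 37 °C, 6 h compound treatment at 37 °C. Technique: Steady-Glo luciferase glow luminescence, 10 min after reagent addition.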
iPSC survival up: enhancers of human iPSC single-cell survival | survival enhancement, % at 20 µM | 360,000 tested, 0.044% active | hiPSC single-cell survival, ATPlite luminescence; 100% = ROCK inhibitor wells, 0% = DMSO; in the data active = survival enhancement above about 18%;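 note: cells exposed to compounds for 16 hours before the ATP read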
Cardio protect: myocardial damage modulation in H9c2 cells; 360,000 tested, 0.63% active; protection from H2O2 cell death, % at 20 µM; H9c2 cardiomyocytes, H2O2 injury protection, ATPLite, 2 h; AID 588492;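 active = compounds giving at least 50% protection of heart cells from peroxide-induced death in the single-dose screen, raw or plate-pattern-corrected value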
CHOP UPR activ: apoptotic UPR (CHOP) activation. CHO-CHOP luciferase reporter, luminescence; percent of tunicamycin response over DMSO baseline. activation, % at 10 µM. 330,000 tested, 0.34% active. AID 449763;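 active = at 10 µM dose, activation of 40% or more, normalized to positive control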
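measured by = luciferase luminescence | assay system = CHO-CHOP cells, stable luciferase reporter of PERK-eIF2a-CHOP signalling | amount = 500 reporter cells seeded per well | timing = 6 h compound exposure at 37 °C after overnight seeding | controls = positive tunicamycin 10 µg/mL, negative DMSO alone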
XBP1 UPR conf: confirmation of adaptive unfolded protein response (XBP1) activators. CHO-XBP1 IRE1-XBP1 luciferase reporter, luminescence. shares compounds with XBP1 UPR activ. activation, % at 20 µM. 1,000 tested, 63% active;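 active = reporter signal at least 30% of the positive control's activation in two or more of four replicate wells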
A number is an active result; 0 = inactive; - = not tested or not shown.

SMILES | CHOP inh | XBP1 UPR activ | iPSC survival up | Cardio protect | CHOP UPR activ | XBP1 UPR conf
Cc1noc(C)c1C(=O)Nc1nc2ccccc2s1 | - | 0 | 0 | 0 | 0 | -
CC(C)NC(=O)c1cc(-c2ccco2)nn1-c1ccc(Cl)cc1 | - | 0 | 0 | 0 | 0 | -
COc1cccc(/C=N/NC(=O)C(C)n2nc(C)c([N+](=O)[O-])c2C)c1O (stereo not given) | 0 | 0 | 0 | 0 | 0 | -
OC(COc1cccc2ccccc12)CN1CCN(c2ccc(Cl)cc2)CC1 (stereo not given) | 0 | 0 | 0 | 0 | 0 | -
Clc1ccc(CSc2ncn(-c3ccccc3)n2)cc1 | 0 | 0 | 0 | 0 | 0 | -
CCSC(N)=Nc1ccc(C(F)(F)F)cc1 | 0 | - | - | - | - | -
COc1cc(-c2ccc3oc(-c4ccsc4)cc3c2)cc(OC)c1OC | - | 61 | 0 | 0 | 0 | 32
O=C(CCNS(=O)(=O)c1ccccc1)NNC(=O)COc1ccc(Cl)cc1 | - | 0 | 0 | 0 | 0 | -
C=CCCC(=O)N1C[C@H]2CON(C)[C@H]2C[C@H]1c1ccc(N2CCCCC2)cc1 | - | - | 0 | 0 | - | -
COC(=O)CSc1nc2ccccc2o1 | 0 | 0 | 0 | 0 | 0 | -
O=C(COC(=O)Cc1c(Cl)cccc1Cl)NCc1ccccc1 | - | - | 0 | 0 | - | -
CCOC(=O)N(C)C[C@@H]1OCc2cnnn2CCCC(=O)N([C@H](C)CO)C[C@H]1C | - | - | 0 | 0 | - | -
CC(=O)N(C(C)=O)c1ccc(Oc2ccc(Oc3ccc(N(C(C)=O)C(C)=O)cc3)cc2)cc1 | - | - | 0 | 0 | - | -
S=C(Nc1cccc(Cl)c1)NC1CCCCC1 | 0 | 37 | 0 | 0 | 0 | 0
Cc1ccc(C(c2cc(Cl)c3cccnc3c2O)N2CCN(C)CC2)cc1 (stereo not given) | - | 0 | 0 | 0 | 0 | -
CCOc1ccc(NC(=O)COc2ccc(C(=O)NCCc3ccccc3)cc2)cc1 | 0 | 0 | 0 | 0 | 0 | -
CCOc1ccc(-n2c(SCC(=O)Nc3nccs3)nc3c(c2=O)SCC3)cc1 | 0 | 75 | 0 | 0 | 0 | 0
Cc1ccc(OCC(=O)N2CCN(C(=O)CCC3CCCC3)CC2)cc1 | 0 | 0 | 0 | 0 | 0 | -
Cc1nc(NC(=O)CSc2ccc(-c3nc4ccccc4[nH]3)cn2)sc1C | 0 | 54 | 0 | 0 | 0 | 85
COc1ccc(/C=N/NC(=O)CNC(=O)c2ccncc2)cc1OC | - | 0 | 0 | 0 | 0 | -
CCC[C@@H](CN[C@@H](CNC)[C@H](C)CC)NCC1CCC(C(C)(C)C)CC1 (stereo not given in full) | - | 51 | 0 | 0 | 0 | 30
O=C(CCl)Nc1ccccc1Sc1ccc(Cl)cc1 | 0 | 45.1 | 0 | 0 | 0 | 0
COC(=O)c1cc(=O)nc(NN=Cc2ccco2)s1 | - | - | 0 | 0 | - | -
CC(C)N(C(=O)[C@H]1C[C@H](CC(=O)NCC23CC4CC(CC(C4)C2)C3)C(=O)N2CCc3c([nH]c4ccc(Cl)cc34)[C@]12C)C(C)C | - | 39 | 0 | 0 | 0 | 50
CC(=O)Nc1nc2cc([N+](=O)[O-])ccc2s1 | - | 0 | 0 | 0 | 0 | -
SMILES | CHOP inh | XBP1 UPR activ | iPSC survival up | Cardio protect | CHOP UPR activ | XBP1 UPR conf
O=C(NCCC1=CCCCC1)C(=O)NCC(c1ccco1)N1CCN(c2ccc(F)cc2)CC1 (stereo not given) | 87.8 | 31.3 | 0 | 0 | 0 | 56.2
O=C(c1ccc2c(c1)[nH]c(=S)n1c3ccccc3nc21)N1CCN(c2cccc(Cl)c2)CC1 | 0 | 33 | 0 | 0 | 0 | 54
CCCCCn1c(N)c(-c2nc3ccccc3o2)c2c([N+](=O)[O-])nn(CC)c(=O)c21 | 0 | 37.5 | 0 | 0 | 0 | 53.2
Cn1c(C(C#N)C(=O)c2ccco2)nc2ccccc21 (stereo not given) | 0 | 0 | 0 | 0 | 0 | -
S=c1[nH]nc(-c2cccs2)n1/N=C/c1cn(-c2ccccc2)nc1-c1ccccc1 | 0 | 0 | 0 | 0 | 0 | -
COc1cccc(/C=N/Nc2ccc([N+](=O)[O-])cn2)c1O | - | 64.8 | 0 | 0 | 0 | 63.5
CCC(=O)Nc1ccc(N2CCN(C(=O)c3cccs3)CC2)cc1 | 0 | 0 | 0 | 0 | 0 | -
Nc1nc(NCC2CCCO2)nc(Nc2cccc(Cl)c2)c1[N+](=O)[O-] (stereo not given) | 0 | 36 | 0 | 0 | 0 | 0
Cc1cccc(/C=c2\s/c(=C\C(=O)C(C)(C)C)[nH]c2=O)c1 | 0 | 0 | 0 | 0 | 0 | -
COc1ccc2c(c1)[nH]c1c(=O)n(/N=C/C3C(C)C=C(C)CC3C)c(=O)[nH]c12 (stereo not given) | 0 | 55.8 | 0 | 0 | 0 | 86.0
Cc1ccc(N=Cc2c(O)n(C)c(=O)n(C)c2=O)nc1 | 0 | 0 | 0 | 0 | 0 | -
COc1cc(OC)c2ccc(=O)oc2c1C(CC(=O)N1CCOCC1)c1ccc2c(c1)OCO2 (stereo not given) | 0 | 0 | 0 | 0 | 0 | -
COC(=O)C1=C(C)N(Cc2ccccc2)C(=NCc2cccc(Cl)c2)N[C@H]1c1cccc(F)c1 | - | 45 | 0 | 0 | 0 | 0
CC(C)c1ccc(/C=C/C(=O)Nc2nc3ccc([N+](=O)[O-])cc3s2)cc1 | 0 | 50.1 | 0 | 0 | 0 | 32.4
COc1cccc(C2Nc3ccc4ccccc4c3C3=C2C(=O)CCC3)c1O (stereo not given) | - | 57.0 | 0 | 0 | 0 | 0
CCc1ccccc1NC(=O)C(CC)Sc1nc2cc3c(cc2c(=O)n1Cc1ccco1)OCO3 (stereo not given) | 0 | 95 | 0 | 0 | 0 | 193
CN(C)CCOc1ccc(-c2c(-c3ccccc3)sc3ccccc23)cc1 | - | 60 | 0 | 0 | 0 | 55
CCCCCCCCCCOC(=O)Cn1c(COc2ccc(OC)cc2)[n+](C)c2ccccc21 | - | 66 | 0 | 0 | 0 | 44
O=C(Cc1ccccc1)c1c[nH]c(C(=O)C(Cl)(Cl)Cl)c1 | - | 39 | 0 | 0 | 0 | 49
O=C(N[C@@H]1C/C=C\C[C@H](CC(=O)N(CCO)Cc2ccccc2)C(=O)N[C@@H](Cc2ccccc2)COC1=O)OCC1c2ccccc2-c2ccccc21 | - | 50 | 0 | 0 | 0 | 0
CCCCCOCC(O)CCC(=O)NN (stereo not given) | 0 | 34.4 | 0 | 0 | 0 | 0
C=CCn1c(=O)[nH]c2cc(C(=O)N3CCN(c4cccc(Cl)c4)CC3)ccc2c1=O | 0 | 0 | 0 | 0 | 0 | -
CCN1C(=O)[C@@H]2[C@@H]3CN(S(=O)(=O)c4ccc(C)cc4)[C@@H](c4ccccc4F)[C@@H]3C(=O)C[C@@H]2C1=O | - | - | 0 | 0 | - | -
O=C(Nc1ccc(Oc2ccc(NC(=O)Nc3ccccc3Cl)cc2)cc1)Nc1ccccc1Cl | 94 | 44 | 0 | 0 | 0 | 54
CCn1cc(C(=O)OCC(=O)Nc2cccc(S(=O)(=O)N3CCOCC3)c2)c(=O)c2ccc(C)nc21 | 0 | 44.2 | 0 | 0 | 0 | 0
CCOC(=O)/C(=N\Nc1ccc(C(C)=O)cc1)c1csc(Nc2ccccc2)n1 | 0 | 46.1 | 0 | 0 | 0 | 93.9
CCN(CC)Cc1nc2nc(Cl)c(Cl)nc2[nH]1 | - | - | 0 | 0 | - | -
